Converted amounts (≈) assume the structure as drawn.

One assay deals with Aspergillus clavatus. In words: Antifungal activity against Aspergillus clavatus MTCC 1323 assessed as fungal growth inhibition. The assay is classed as functional.
Assay [1] deals with Mycobacterium tuberculosis. Kind of assay: Antibacterial activity against Mycobacterium tuberculosis H37Rv assessed as bacterial growth inhibition. The assay is classed as functional.
The nature of assay [2]: Antioxidant activity assessed as nitric oxide radical scavenging activity at 100 ug/ml (reference value: 25.8 to 41.6 %). In kind it is functional. Particulars: dose 100.0 µg/ml. The gist of the method: (§1)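 Nitric oxide radical scavenging was tested at 0, 25, 50, 75 and 100 µg/ml of compound.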
A short description of assay [3]: Antioxidant activity assessed as DPPH radical scavenging activity at 50 ug/ml (reference value: 22 to 40.2 %). The assay is classed as functional. The note with it: dose 50.0 µg/ml. The gist of the method: (§2)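 DPPH radical scavenging was measured at 0, 25, 50, 75 and 100 µg/ml of each compound. Ascorbic acid was the reference.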
Assay [4] is described as follows: Antioxidant activity assessed as hydrogen peroxide radical scavenging activity at 25 ug/ml (reference value: 23.6 to 43.1 %). In kind it is functional. Particulars: dose 25.0 µg/ml. The gist of the method: (§3)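 Hydrogen peroxide scavenging was measured across a compound series of 0, 25, 50, 75 and 100 µg/ml.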
Assay [5] in a line: Antioxidant activity assessed as hydrogen peroxide radical scavenging activity at 75 ug/ml (reference value: 23.6 to 43.1 %). In kind it is functional. The note with it: dose 75.0 µg/ml. In a few lines: as §3
Assay [6] concerns Staphylococcus aureus. In words: Antibacterial activity against Staphylococcus aureus MTCC 96 assessed as bacterial growth inhibition. In kind it is functional.
The nature of assay [7]: Antioxidant activity assessed as DPPH radical scavenging activity at 25 ug/ml (reference value: 22 to 40.2 %). The assay is classed as functional. Particulars: dose 25.0 µg/ml. The gist of the method: as §2
A further assay deals with Pseudomonas aeruginosa. In words: Antibacterial activity against Pseudomonas aeruginosa MTCC 1688 assessed as bacterial growth inhibition. In kind it is functional.
Assay [8] can be described thus: Antioxidant activity assessed as DPPH radical scavenging activity at 100 ug/ml (reference value: 22 to 40.2 %). In kind it is functional. Particulars: dose 100.0 µg/ml. The gist of the method:
as §2
Background: Loss of DPPH colour is used to gauge radical scavenging.

Assay [9] in a line: Antioxidant activity assessed as hydrogen peroxide radical scavenging activity at 50 ug/ml (reference value: 23.6 to 43.1 %). The assay is classed as functional. Particulars: dose 50.0 µg/ml. In a few lines: as §3
A further assay has as its system Bacteria. Kind of assay: Antibacterial activity against ESBL-producing bacteria assessed as bacterial growth inhibition. The assay is classed as functional. In a few lines: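 Values are minimum inhibitory concentrations (MIC) in µg/mL, determined at an outside microbiology laboratory.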
The subject of a further assay is Enterococcus. Kind of assay: Antibacterial activity against vancomycin-resistant Enterococcus assessed as inhibition of bacterial growth. The assay is classed as functional. In a few lines:
(§4)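 Growth inhibition of the drug-resistant strain was read out as the minimum inhibitory concentration (MIC), reported in µg/mL. The same protocol was also run on an ESBL strain.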

Assay [10] can be described thus: Antioxidant activity assessed as hydrogen peroxide radical scavenging activity at 100 ug/ml (reference value: 23.6 to 43.1 %). The note with it: dose 100.0 µg/ml. The assay is classed as functional. The gist of the method: as §3
Another assay deals with Streptococcus pyogenes. In words: Antibacterial activity against Streptococcus pyogenes MTCC 442 assessed as bacterial growth inhibition. In kind it is functional.
In the next assay the test system is Escherichia coli. In words: Antibacterial activity against Escherichia coli MTCC 443 assessed as bacterial growth inhibition. In kind it is functional.
A further assay deals with Plasmodium falciparum. Kind of assay: Antimalarial activity against Plasmodium falciparum assessed as parasite growth inhibition. In kind it is functional, organism-based.
Assay [11] can be described thus: Antioxidant activity assessed as nitric oxide radical scavenging activity at 75 ug/ml (reference value: 25.8 to 41.6 %). In kind it is functional. Particulars: dose 75.0 µg/ml. The gist of the method:
as §1

A further assay relates to Candida albicans. In words: Antifungal activity against Candida albicans MTCC 227 assessed as fungal growth inhibition. The assay is classed as functional.
The subject of the next assay is Aspergillus niger. In words: Antifungal activity against Aspergillus niger MTCC 282 assessed as fungal growth inhibition. The assay is classed as functional.
Assay [12] in a line: Antioxidant activity assessed as DPPH radical scavenging activity at 75 ug/ml (reference value: 22 to 40.2 %). In kind it is functional. Particulars: dose 75.0 µg/ml. In a few lines:
as §2

Assay [13] can be described thus: Antioxidant activity assessed as nitric oxide radical scavenging activity at 50 ug/ml (reference value: 25.8 to 41.6 %). The assay is classed as functional. Particulars: dose 50.0 µg/ml. The gist of the method: as §1
The nature of assay [14]: Antioxidant activity assessed as nitric oxide radical scavenging activity at 25 ug/ml (reference value: 25.8 to 41.6 %). Particulars: dose 25.0 µg/ml. The assay is classed as functional. The gist of the method:
as §1

Assay [15] concerns Staphylococcus aureus. In words: Antibacterial activity against methicillin-resistant Staphylococcus aureus assessed as inhibition of bacterial growth. In kind it is functional. The gist of the method:
as §4

Assay [16] in a line: Antioxidant activity assessed as DPPH radical scavenging activity at 100 dilution. The assay is classed as functional.

The term MFC denotes the lowest tested concentration that kills the fungus rather than only halting it. By MIC is commonly meant the lowest concentration that inhibits growth of the organism. What is called IC50 is the concentration needed to halve the response being measured. Turning to `CC(=O)c1c(C)nc(SCC(=O)Nc2ccc(OCc3ccc(F)cc3)cc2)n1-c1ccc(Cl)cc1`, the MFC in the assay with Aspergillus clavatus, in the assay with Candida albicans and with Aspergillus niger was 1000 µg/mL (≈ 1910 µM) in each case. Moreover, the MIC in assay [1] came to 62.5 µg/mL (≈ 119 µM); in the assay on Staphylococcus aureus [6] it was 100 µg/mL (≈ 191 µM); in the assay on Pseudomonas aeruginosa it was 25 µg/mL (≈ 47.7 µM); with Bacteria it was 62.5 µg/mL (≈ 119 µM); in the assay with Enterococcus it was 62.5 µg/mL (≈ 119 µM); with Streptococcus pyogenes, 100 µg/mL (≈ 191 µM). Moreover, the MIC in the assay with Escherichia coli was determined as 50 µg/mL (≈ 95.4 µM); in the assay with Staphylococcus aureus [15] it was 125 µg/mL (≈ 239 µM). The Activity in assay [2] was found to be 89.5%; in [3], 58.6%; in assay [4], 51%; in [5], 74.5%; in assay [7], 42.9%; in assay [8] it was 91%. Further, the Activity in assay [9] was 68.4%; in [10], 88.1%; in assay [11], 84.3%; in [12] it was 67%; in [13], 58.3%; in [14], 50.8%. Also, the IC50 with Plasmodium falciparum was determined as 0.73 µg/mL (≈ 1.39 µM).
`O=C1O[C@H]([C@@H](O)CO)C(O)=C1O`: the Activity in assay [16] stood at 91.7%; in [2], 91.7%; in assay [3], 80.6%; in assay [4] it was 75.1%; in [5], 89%; in [7], 75.1%. The Activity in [8] turned out to be 91.7%; in assay [9], 80.6%; in assay [10], 91.7%; in assay [11] it was 89%; in [12], 89%; in assay [13] it was 80.6%. Moreover, the Activity in assay [14] worked out at 75.1%.
Consider `CC(=O)c1c(C)nc(SCC(=O)Nc2ccc(OC(=O)c3ccc(Cl)cc3)cc2)n1-c1ccc(Br)cc1`, for which the results for the MFC in the assay with Aspergillus clavatus, in the assay with Candida albicans and with Aspergillus niger were 500 µg/mL (≈ 835 µM), 1000 µg/mL (≈ 1670 µM) and 500 µg/mL (≈ 835 µM), respectively. For the same compound, the minimum inhibitory concentration (MIC) turned out to be 12.5 µg/mL (≈ 20.9 µM) in assay [1]; 250 µg/mL (≈ 417 µM) with Staphylococcus aureus [6]; 100 µg/mL (≈ 167 µM) in the assay on Pseudomonas aeruginosa; 250 µg/mL (≈ 417 µM) with Bacteria; 500 µg/mL (≈ 835 µM) with Enterococcus; 100 µg/mL (≈ 167 µM) in the assay with Streptococcus pyogenes. Moreover, the MIC in the assay on Escherichia coli was determined as 125 µg/mL (≈ 209 µM); in the assay with Staphylococcus aureus [15] it was 500 µg/mL (≈ 835 µM). The Activity in assay [2] stood at 90.8%; in [3], 52.1%; in assay [4], 38.7%; in [5], 68.9%; in assay [7], 45.2%; in assay [8] it was 83.1%. Also, the Activity in assay [9] is 54.2%; in assay [10], 86.1%; in assay [11], 82.3%; in assay [12] it was 65.2%; in [13], 62.4%; in [14] it was 38%. Also, the IC50 in the assay with Plasmodium falciparum came to 1.04 µg/mL (≈ 1.74 µM).
As to `CC(=O)c1c(C)nc(SCC(=O)Nc2ccc(OCc3ccccc3)cc2)n1-c1ccccc1`, the MFC stood at 1000 µg/mL (≈ 2120 µM) with Aspergillus clavatus, 500 µg/mL (≈ 1060 µM) with Candida albicans and 1000 µg/mL (≈ 2120 µM) with Aspergillus niger. The MIC is 500 µg/mL (≈ 1060 µM) in [1]; 25 µg/mL (≈ 53 µM) with Staphylococcus aureus [6]; 50 µg/mL (≈ 106 µM) with Pseudomonas aeruginosa; 250 µg/mL (≈ 530 µM) with Bacteria; 500 µg/mL (≈ 1060 µM) with Enterococcus; 125 µg/mL (≈ 265 µM) with Streptococcus pyogenes. Moreover, the MIC was determined as 125 µg/mL (≈ 265 µM) in the assay with Escherichia coli and 100 µg/mL (≈ 212 µM) in the assay with Staphylococcus aureus [15]. Besides, the Activity is 87.4% in [2]; 48.6% in assay [3]; 43.8% in assay [4]; 69.4% in [5]; 36.4% in assay [7]; 84.3% in assay [8]. The Activity in [9] was determined as 58%; in assay [10], 81.9%; in assay [11], 80.3%; in [12], 60%; in [13], 64.2%; in assay [14], 48.3%. Also, in the assay with Plasmodium falciparum, the IC50 came out at 0.93 µg/mL (≈ 1.97 µM).
